Structures are written as SMILES.

The test system of experiment [1] is Mus musculus. In words: Competition of compound for the in vivo localization of [11C] Methoxytetrabenazine in mouse Hyphalamus; %ID/g (%injected dose/g). The class given is functional, organism-based. An outline of the steps:
(§1)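 CD-1 mice anesthetized with diethyl ether, given by tail vein a mixture of [11C]methoxytetrabenazine (100-300 µCi) plus 10 mg/kg test compound in 10% ethanol in saline, then allowed to recover. Controls received radiotracer in saline with no competitor. Killed under ether at 15 min, regional brain radioactivity read as %ID/g; mean ± SD, unpaired Student's t-test versus controls.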

Experiment [2] has as its system Mus musculus. Kind of experiment: Competition of compound for the in vivo localization of [11C] Methoxytetrabenazine in mouse Striatum; %ID/g (%injected dose/g). The class given is functional, organism-based. An outline of the steps:
as §1

Experiment [3] concerns the target Synaptic vesicular amine transporter (Rattus norvegicus, UniProt Q01827). Kind of experiment: In vitro inhibition of [3H]- Methoxytetrabenazine binding to rat brain vesicular monoamine transporter 2 (VMAT2). An outline of the steps: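 Autoradiographic competition on rat brain coronal sections (20, caudate-putamen level) on slides. Sections prewashed at 25 °C in sucrose buffer (300 mM sucrose, 50 mM Tris, 1 mM EDTA, pH 8.0), then incubated 3 h with 10 nM [3H]methoxytetrabenazine and test drug from 1 nM. Washed 3 × 3 min, dipped in 4 °C water, air-dried, film-exposed 2 weeks.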

Sequence of Synaptic vesicular amine transporter (Q01827 whole entry): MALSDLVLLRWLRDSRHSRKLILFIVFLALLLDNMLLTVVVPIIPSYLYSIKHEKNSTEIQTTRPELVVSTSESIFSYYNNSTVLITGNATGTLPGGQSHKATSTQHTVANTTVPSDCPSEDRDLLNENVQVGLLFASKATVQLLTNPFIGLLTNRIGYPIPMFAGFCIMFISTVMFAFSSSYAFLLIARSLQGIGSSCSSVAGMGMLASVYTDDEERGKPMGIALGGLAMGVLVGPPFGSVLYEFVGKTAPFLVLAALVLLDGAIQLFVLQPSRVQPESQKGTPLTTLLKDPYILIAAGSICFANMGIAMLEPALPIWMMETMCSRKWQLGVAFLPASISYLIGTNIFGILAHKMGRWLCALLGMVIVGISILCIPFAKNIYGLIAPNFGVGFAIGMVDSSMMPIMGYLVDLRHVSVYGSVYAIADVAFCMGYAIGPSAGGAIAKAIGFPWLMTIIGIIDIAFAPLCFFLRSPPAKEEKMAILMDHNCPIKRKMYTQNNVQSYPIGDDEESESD

A word on the Ki: it is a dissociation constant, usually derived from enzyme kinetics or from competition with a known ligand. High values mean weaker binding, low ones tighter binding. For `COc1cc2c(cc1OC)[C@H]1C[C@@](O)(CC(C)C)[C@H](CC(C)C)CN1CC2`, the ID/g in experiment [1] was determined as 2.93%; in experiment [2], 5.33%. The molecule further had a Ki in experiment [3] of 33 nM.

Regarding `COc1cc2c(cc1OC)[C@H]1CC(=O)[C@H](CC(C)C)CN1CC2`, the ID/g in experiment [1] stood at 1.71%; in experiment [2] it was 2.26%.

For `COc1cc2c(cc1OC)[C@H]1C[C@@](O)(C(C)C)[C@H](CC(C)C)CN1CC2`, the ID/g in experiment [1] stood at 3.06%; in experiment [2] it was 6.21%. In experiment [3], this molecule showed a Ki of 136 nM.

On to `CC[C@]1(O)C[C@@H]2c3cc(OC)c(OC)cc3CCN2C[C@H]1CC(C)C`, for which the values for the ID/g in experiment [1] and in experiment [2] were 2% and 3.24%, respectively. The molecule also showed a Ki in experiment [3] of 42 nM.

In the case of `COc1cc2c(cc1OC)[C@H]1C[C@@](C)(O)[C@H](CC(C)C)CN1CC2`, the ID/g was 1.96% in experiment [1] and 2.09% in experiment [2]. For the same molecule, the Ki in experiment [3] stood at 2.6 nM.

On to `COc1cc2c(cc1OC)[C@H]1C[C@](C)(O)[C@H](CC(C)C)CN1CC2`, for which the values for the ID/g in experiment [1] and in experiment [2] were 1.79% and 2.35%, respectively. In addition, the Ki in experiment [3] came out at 12 nM.

For the molecule `CCC[C@]1(O)C[C@@H]2c3cc(OC)c(OC)cc3CCN2C[C@H]1CC(C)C`, the ID/g in experiment [1] worked out at 1.96%; in experiment [2] it was 4.26%. In experiment [3], this molecule returned an inhibition constant (Ki) of 84 nM.

The values above are taken from ChEMBL document CHEMBL1129286, “In vitro and in vivo studies of benzisoquinoline ligands for the brain synaptic vesicle monoamine transporter” (J Med Chem, 1996).
